Square brackets hold non-standard residues; d marks the D form. Peptide text beside a SMILES is read from it. * marks the point of attachment. ξ: configuration not given here. 2Nal = N[C@@H](Cc1ccc2ccccc2c1)C(=O)O; Picolinoyl = O=C(c1ccccn1)*; ξR = N=C(N)NCCCC(N)C(=O)O
What was measured:
[1] = biological target: T1, Gonadotropin-releasing hormone receptor (Rattus norvegicus) (UniProt P30969); assay: In vitro antagonistic activity against LH release in rat pituitary cells for control.; format: functional, cell-based; settings: Pituitary gland cell
T1 sequence (whole entry): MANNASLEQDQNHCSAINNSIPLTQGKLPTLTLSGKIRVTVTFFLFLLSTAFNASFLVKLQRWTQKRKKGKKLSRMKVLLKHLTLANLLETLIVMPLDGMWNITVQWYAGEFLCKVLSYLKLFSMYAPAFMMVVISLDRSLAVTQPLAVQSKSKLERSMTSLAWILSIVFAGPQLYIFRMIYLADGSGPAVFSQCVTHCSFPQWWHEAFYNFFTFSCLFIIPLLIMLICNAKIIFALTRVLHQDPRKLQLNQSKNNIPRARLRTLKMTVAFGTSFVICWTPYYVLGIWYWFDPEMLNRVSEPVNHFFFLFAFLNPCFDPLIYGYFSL
Method in brief: (§1)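 Anterior pituitaries from female Sprague-Dawley rats (240-260 g, 18 rats) were minced and dispersed in Gey's solution with trypsin, DNase I and LBBI. Cells were plated in DMEM with 0.45% glucose, 25 mM HEPES, serum, T and 100 nM dexamethasone at about 3.0 × 10^5 cells/mL and cultured 4 days at 37 °C in 8% CO2. Cells were then exposed to antagonist plus 1 ng LHRH in Gey's solution with 0.3% glucose for 2 h. LH in the medium was measured by RIA as ng/mL of RP-3.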

Rattus norvegicus [2] = assay: In vivo anti-ovulatory activity (AOA) against LHRH was determined at a dose of 1000 ug in 6 rats; format: functional
Method in brief: (§2)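 Female 4-day cycling rats received a single subcutaneous injection of analog in corn oil between 12 and 12:30 p.m. Ova were counted on estrus. Activity is given as the number of ovulating rats over the total rats at each dose.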

Rattus norvegicus [3] = assay: In vivo anti-ovulatory activity (AOA) against LHRH was determined at a dose of 100 ug in 6 rats; format: functional; method in brief: as §2
[4] = biological target: T1, Gonadotropin-releasing hormone receptor (Rattus norvegicus); assay: In vitro inhibition of LH release in rat pituitary cells at a dose of 1 ug of analogue and 1 ng of LHRH.; format: functional, cell-based; settings: Pituitary gland cell; method in brief: as §1
Rattus norvegicus [5] = organism: Rattus norvegicus; assay: In vitro inhibition of LH release in rat pituitary cells at a dose of 1 ng LHRH in absence of the compound.; format: functional, Pituitary gland cell; parameters: unit: ng/mL; method in brief: as §1
[6] = biological target: T1, Gonadotropin-releasing hormone receptor (Rattus norvegicus); assay: In vitro inhibition of LH release was determined in rat pituitary cells at a dose of 0.03 ug of analogue and 1 ng of LHRH; format: functional, cell-based; settings: Pituitary gland cell; method in brief: as §1
[7] = biological target: T1, Gonadotropin-releasing hormone receptor (Rattus norvegicus); assay: In vitro inhibition of LH release was determined in rat pituitary cells at a dose of 0.1 ug of analogue and 1 ng of LHRH; format: functional, cell-based; settings: Pituitary gland cell; method in brief: as §1
[8] = biological target: T1, Gonadotropin-releasing hormone receptor (Rattus norvegicus); assay: In vitro inhibition of LH release was determined in rat pituitary cells at a dose of 0.3 ug of analogue and 1 ng of LHRH; format: functional, cell-based; settings: Pituitary gland cell; method in brief: as §1
Rattus norvegicus [9] = assay: In vivo anti-ovulatory activity (AOA) against LHRH was determined at a dose of 10 ug in 6 rats; format: functional; method in brief: as §2
[10] = biological target: T1, Gonadotropin-releasing hormone receptor (Rattus norvegicus); assay: In vitro inhibition of LH release determined in rat pituitary cells at a dose of 3 ug of analogue and 1 ng of LHRH; format: functional, cell-based; settings: Pituitary gland cell; method in brief: as §1
[11] = biological target: T1, Gonadotropin-releasing hormone receptor (Rattus norvegicus); assay: In vitro inhibition of LH release was determined in rat pituitary cells at a dose of 30 ug of analogue and 1 ng of LHRH; format: functional, cell-based; settings: Pituitary gland cell; method in brief: as §1
[12] = biological target: T1, Gonadotropin-releasing hormone receptor (Rattus norvegicus); assay: In vitro inhibition of LH release was determined in rat pituitary cells at a dose of 100 ug of analogue and 1 ng of LHRH; format: functional, cell-based; settings: Pituitary gland cell; method in brief: as §1
[13] = biological target: T1, Gonadotropin-releasing hormone receptor (Rattus norvegicus); assay: In vitro inhibition of LH release was determined in rat pituitary cells at a dose of 10 ug of analogue and 1 ng of LHRH; format: functional, cell-based; settings: Pituitary gland cell; method in brief: as §1
Rattus norvegicus [14] = assay: In vivo anti-ovulatory activity (AOA) against LHRH was determined at a dose of 1 ug in 6 rats; format: functional; method in brief: as §2
Rattus norvegicus [15] = assay: In vivo anti-ovulatory activity (AOA) against LHRH was determined at a dose of 1000 ug in 9 rats; format: functional; method in brief: as §2

Activity [1]	Activity [4]	Activity [6]	Activity [7]	Activity [8]	Activity [10]	Activity [11]	Activity [12]	Activity [13]	SMILES	AOA (Rattus norvegicus [2])	AOA (Rattus norvegicus [3])	Activity (Rattus norvegicus [5])	AOA (Rattus norvegicus [9])	AOA (Rattus norvegicus [14])	AOA (Rattus norvegicus [15])
3.1	145				139	113	71	129	CC(=O)N[C@@H](Cc1ccc2ccccc2c1)C(=O)N[C@@H](CCCCNC(=O)c1ccccn1)C(=O)N1CCC[C@H]1C(N)=O			145			
3.5	151				145	66	69	101	CC(=O)N[C@@H](Cc1ccc2ccccc2c1)C(=O)N[C@@H](CCCN=C(N)N)C(=O)N[C@@H](C)C(N)=O			153			
2.3	142				135	66	21	121	CC(=O)N[C@@H](Cc1ccc2ccccc2c1)C(=O)N[C@@H](Cc1ccc(O)cc1)C(=O)N[C@@H](Cc1ccc2ccccc2c1)C(=O)N[C@@H](CCCN=C(N)N)C(=O)N[C@@H](C)C(N)=O (Ac-[2Nal]Y[2Nal]RA-NH2)			156			
2.3	145				158	122	98	147	CCNC(=O)[C@@H]1CCCN1C(=O)[C@H](CCCN=C(N)N)NC(=O)[C@H](CC(C)C)NC(=O)[C@H](Cc1ccc2ccccc2c1)NC(=O)[C@H](Cc1ccc2ccccc2c1)NC(C)=O (Ac-[2Nal][2Nal]LRP-NHEt)			156			
3.5	148				145	136	63	132	CC(=O)N[C@@H](Cc1ccc2ccccc2c1)C(=O)N[C@@H](CCCCNC(=O)c1ccccn1)C(=O)NC(CCCN=C(N)N)C(=O)N1CCC[C@H]1C(N)=O (some centres undefined) (Ac-[2Nal]K(Picolinoyl)[ξR]P-NH2)			153			
3.5	145				136	87	49	116	CC(=O)N[C@@H](Cc1ccc2ccccc2c1)C(=O)N[C@@H](CC(C)C)C(=O)N[C@@H](CCCN=C(N)N)C(=O)N[C@@H](C)C(N)=O (Ac-[2Nal]LRA-NH2)			155			
2.3	147				145	26	8	75	CC(=O)NC(Cc1ccc2ccccc2c1)C(=O)N[C@@H](CCCCNC(=O)c1ccccn1)C(=O)N[C@@H](CCCN=C(N)N)C(=O)NC(C)C(N)=O (single isomer, unassigned)			156			

Continued, compound first:

SMILES	Activity [1]	Activity [4]	Activity [6]	Activity [7]	Activity [8]	Activity [10]	Activity [11]	Activity [12]	Activity [13]	AOA (Rattus norvegicus [2])	AOA (Rattus norvegicus [3])	Activity (Rattus norvegicus [5])	AOA (Rattus norvegicus [9])	AOA (Rattus norvegicus [14])	AOA (Rattus norvegicus [15])
CC(=O)N[C@H](Cc1ccc2ccccc2c1)C(=O)N[C@H](Cc1cccnc1)C(=O)N[C@@H](CO)C(=O)N[C@@H](Cc1ccc(O)cc1)C(=O)N[C@H](Cc1ccc2ccccc2c1)C(=O)N[C@@H](CC(C)C)C(=O)N[C@@H](CCCN=C(N)N)C(=O)N1CCC[C@H]1C(=O)N[C@H](C)C(N)=O	3.8	3	28	14	6					4	6	149	6		
CC(=O)N[C@@H](Cc1ccc2ccccc2c1)C(=O)N[C@@H](C)C(N)=O (Ac-[2Nal]-Ala-NH2)	3.5	148				153	88	16	124			153			
CC(=O)NC(Cc1ccc2ccccc2c1)C(=O)N[C@@H](Cc1ccc(Cl)cc1)C(=O)N[C@@H](CO)C(=O)N[C@@H](Cc1ccc(O)cc1)C(=O)NC(Cc1ccc2ccccc2c1)C(=O)N[C@@H](CC(C)C)C(=O)N[C@@H](CCCN=C(N)N)C(=O)N1CCC[C@H]1C(=O)N[C@H](C)C(N)=O (stereo in doubt)	3.8	6	39	29	14					6	6	149			
CC(=O)NC(Cc1ccc2ccccc2c1)C(=O)N[C@@H](Cc1ccc(Cl)cc1)C(=O)N[C@@H](Cc1cccnc1)C(=O)N[C@@H](CO)C(=O)N[C@@H](Cc1ccc(O)cc1)C(=O)NC(Cc1ccc2ccccc2c1)C(=O)N[C@@H](CC(C)C)C(=O)N[C@@H](CCCN=C(N)N)C(=O)N1CCC[C@H]1C(=O)N[C@H](C)C(N)=O (stereo in doubt)	3.8	4	8	4	4							149	0	5	
CCNC(=O)[C@@H]1CCCN1C(=O)[C@H](CCCN=C(N)N)NC(=O)[C@H](CC(C)C)NC(=O)[C@@H](Cc1ccc2ccccc2c1)NC(=O)[C@H](Cc1ccc(O)cc1)NC(=O)[C@H](CO)NC(=O)[C@@H](Cc1ccc2ccccc2c1)NC(C)=O	3.2	3	45	5	4						6	153			2
CCNC(=O)[C@@H]1CCCN1C(=O)[C@H](Cc1ccc2ccccc2c1)NC(C)=O (Ac-[2Nal]-Pro-NHEt)	3.1	135				141	59	14	101			145			
CC(=O)NC(Cc1ccc2ccccc2c1)C(=O)N[C@@H](CO)C(=O)N[C@@H](Cc1ccc(O)cc1)C(=O)NC(Cc1ccc2ccccc2c1)C(=O)N[C@@H](CC(C)C)C(=O)N[C@@H](CCCN=C(N)N)C(=O)N1CCC[C@H]1C(=O)N[C@H](C)C(N)=O (stereo in doubt)	5.3	7		37	12	3				6	6	236			

Source: ChEMBL document CHEMBL1128487, “Reduced-size antagonists of luteinizing hormone-releasing hormone active in vitro” (1995)
